# Measured values: PubChem BioAssay
# Active and inactive are the calls of the source.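 The calls were made as follows, unless noted: active = NADPH fluorescence slope more negative than the mean of all samples by about 3 SD, 99.7% confidence; inactive = the rest.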
# What was measured:
# [1] = inhibitors of TNFa-induced NFkB p65 translocation, primary screen, imaging, HUVEC, MLSMR starter and 10KST1 sets (AID 438;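 active = inhibition above 20% together with a positive visual image hit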;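 also: compound added about 3h40 before a 20 min TNFalpha stimulation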;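 as to inhibition: signal is the nuclear over cytoplasmic p65 intensity ratio per well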); conditions: HUVEC TNFa-induced p65 nuclear translocation; cell count: measured here: nuclei count (cytotoxicity indicator), at 2.08 µM; inhibition: at 2 µM, stronger effect = higher value, 0% TNFa-plus-vehicle, 100% no-TNFa wells
# [2] = inhibitors of E-selectin induction by TNFa, primary screen, imaging, HUVEC, immunofluorescence, MLSMR starter and 10KST1 sets (AID 487;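 active = visually confirmed hit in the image check and inhibition above 20%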;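 as to inhibition: signal is fraction of cell area covered by stained E-selectin grains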;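 as to nuclei count: 100% = median nuclei count of all wells on the same plate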); conditions: HUVEC TNFalpha-induced E-selectin immunofluorescence imaging, at 2 µM; inhibition: stronger effect = higher value; nuclei count: measured here: cell number, toxicity
# [3] = DUSP6 inhibitors restoring Erk phosphorylation by chemical complementation, primary imaging in DUSP6-transfected HeLa (AID 609;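 active = compounds giving at least 50% inhibition in the cell-based MKP-3 phosphatase rescue imaging test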;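 as to inhibition: phospho-Erk level distribution per well compared with pooled transfected vehicle control wells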); conditions: HeLa MKP-3 transfected, phospho-Erk imaging KS statistic, at 10 µM, cells stimulated with TPA for 15 min
# [4] = target: Dual specificity protein phosphatase 6 (Homo sapiens) (UniProt Q16828); experiment: as above; conditions: HeLa MKP-3 transfected, phospho-Erk imaging KS statistic; at 10 µM; stronger effect = higher value; cells stimulated with TPA for 15 min
# [5] = target: Voltage-gated potassium channel subunit beta-2 (Rattus norvegicus) (UniProt P62483); experiment: KvBeta enzyme negative modulators, primary screen, biochemical, NADPH fluorescence (AID 622;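 active = fluorescence slope higher than the sample average by over 3 SD, cut at about -0.22 in these data, passing the limit was not always enough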;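 also: slope of raw intensity against log time taken from 70 to 1610 s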); conditions: recombinant KvBeta, 4-cyanobenzaldehyde reduction, at 10 µM, stronger effect = higher value
# [6] = target: Voltage-gated potassium channel subunit beta-2 (Rattus norvegicus) (UniProt P62483); experiment: KvBeta positive modulators, primary screen, biochemical, NADPH fluorescence (AID 623); conditions: Recombinant KvBeta, NADPH fluorescence decrease slope, 10 min; at 10 µM; stronger effect = lower value;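 also: fluorescence intensity change per second fitted from 20 to 320 s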
# [7] = target: Muscarinic acetylcholine receptor M4 (Homo sapiens) (UniProt P08173); experiment: compounds altering M4/GIRK thallium flux, either direction, primary screen, M4 allosteric agonist project, cell-based, HEK293 M4/GIRK, BTC-AM (AID 625;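 active = fluorescence slope after compound addition differing from the mean of all tested samples at 99.7% confidence, mostly higher but some lower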;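 also: thallium influx through GIRK channels coupled to M4 in HEK293 cells with BTC-AM dye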); conditions: at 10 µM, actives lie on both sides
# Outline: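 Material: M4/GIRK1/GIRK2 stable HEK293 cell line. Medium: pH 7.3 thallium assay buffer. Dosing: single compound concentration, 10 µM final. Schedule: 1 h dye loading, 2 min kinetic read. Measured by: kinetic fluorescence with BTC-AM dye. Read-out: post-addition slope, 15–24 s, of baseline-normalized fluorescence. Benchmarks: carbachol and DMSO controls.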
# [8] = inhibitors of larval lipid processing in zebrafish, primary screen, whole organism, PED6 fluorescence, gall bladder and intestine (AID 686;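 active = a full or partial loss of lipid-probe fluorescence in the fish gall bladder, intestine or both, judged by eye; inactive = no fluorescence loss, or compound toxic to the fish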;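 also: larvae 5 to 7 days old with five fish per well; signal comes from phospholipase A2 cleavage of quenched PED6 carried via bile; overnight exposure to compound and PED6 before scoring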); conditions: Zebrafish larvae PED6 lipid processing, fluorescence scoring; screened at 20 µM (by protocol)
# Outline: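 System: live zebrafish larvae aged 5-7 days, whole organism; measure: graded gall bladder and intestinal fluorescence inhibition per well; incubation: overnight exposure; reagent: ingested quenched lipid PED6 at 100 nM; signal: By-eye fluorescence microscopy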
# [9] = inhibitors of Chlamydomonas gravitaxis, primary screen, whole organism, Chlamydomonas reinhardtii, WT vs cilia-less mutant, absorbance, 96-well (AID 463189;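 active = inhibition at or above 50% relative to wild type and mutant plate controls; inactive = inhibition below 50%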;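 also: 0% = wild type cc124 cells in DMSO and 100% = ciliumless bld1 mutant cells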); conditions: OD600 absorbance, 2 days, at 10 µM, stronger effect = higher value
# [10] = measured here: cell density z-score
# [11] = measured here: nuclear c-Myc green intensity z-score
# [12] = measured here: nuclear pErk red intensity z-score, stronger effect = higher value
# Voltage-gated potassium channel subunit beta-2 (Rattus norvegicus), sequence (P62483 whole entry, looked up): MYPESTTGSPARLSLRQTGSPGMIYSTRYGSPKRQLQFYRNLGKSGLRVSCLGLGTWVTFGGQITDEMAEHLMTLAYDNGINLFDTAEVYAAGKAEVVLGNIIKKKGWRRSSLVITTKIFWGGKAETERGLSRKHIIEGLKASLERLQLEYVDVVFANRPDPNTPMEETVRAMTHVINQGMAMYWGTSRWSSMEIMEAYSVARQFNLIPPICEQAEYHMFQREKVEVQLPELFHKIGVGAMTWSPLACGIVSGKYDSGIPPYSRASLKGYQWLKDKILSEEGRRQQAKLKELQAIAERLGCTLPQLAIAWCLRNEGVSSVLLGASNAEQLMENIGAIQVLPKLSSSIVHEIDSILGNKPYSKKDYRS
# Muscarinic acetylcholine receptor M4 (Homo sapiens), sequence (P08173 whole entry, looked up): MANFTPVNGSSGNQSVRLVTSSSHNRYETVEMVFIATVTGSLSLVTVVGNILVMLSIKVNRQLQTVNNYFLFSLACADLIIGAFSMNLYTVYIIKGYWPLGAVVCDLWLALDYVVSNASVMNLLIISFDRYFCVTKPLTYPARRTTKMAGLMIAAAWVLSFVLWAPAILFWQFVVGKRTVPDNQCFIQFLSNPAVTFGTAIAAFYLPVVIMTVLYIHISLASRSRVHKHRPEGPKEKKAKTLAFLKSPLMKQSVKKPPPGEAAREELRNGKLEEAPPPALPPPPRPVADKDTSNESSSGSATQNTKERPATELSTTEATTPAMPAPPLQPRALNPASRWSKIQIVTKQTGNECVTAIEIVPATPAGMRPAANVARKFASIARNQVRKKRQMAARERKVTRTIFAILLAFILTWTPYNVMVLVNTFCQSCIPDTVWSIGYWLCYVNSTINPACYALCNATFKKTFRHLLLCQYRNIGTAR
# Dual specificity protein phosphatase 6 (Homo sapiens), sequence (Q16828 whole entry, looked up): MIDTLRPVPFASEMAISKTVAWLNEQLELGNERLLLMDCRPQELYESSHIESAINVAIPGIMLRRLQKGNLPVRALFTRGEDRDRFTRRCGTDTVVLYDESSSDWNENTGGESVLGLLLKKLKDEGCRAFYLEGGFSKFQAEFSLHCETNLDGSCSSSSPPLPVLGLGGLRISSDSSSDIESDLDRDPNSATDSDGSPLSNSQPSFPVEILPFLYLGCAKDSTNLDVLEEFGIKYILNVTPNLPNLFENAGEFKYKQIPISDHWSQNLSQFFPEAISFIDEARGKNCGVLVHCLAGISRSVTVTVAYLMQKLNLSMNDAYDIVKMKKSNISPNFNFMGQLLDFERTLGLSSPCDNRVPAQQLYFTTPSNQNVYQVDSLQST
SMILES,cell count [1],inhibition [1],inhibition [2],nuclei count [2] [%],"z-score [3, 10]","z-score [3, 11]","z-score [3, 12]",inhibition [4],fluorescence slope [5],NADPH fluorescence slope [6],fluorescence slope [7],outcome [8],inhibition [9]
Cc1ccc(-n2ncc3c(NCc4cccnc4)ncnc32)c(C)c1,623,-10.1% (inactive),33.3% (inactive),103,-0.852,0.459,0.734,1.42% (inactive),-0.325 (inactive),-4.3e-05 (inactive),0.00518 (inactive),inactive,-12.1% (inactive)
CN(C)CCCN1C(=O)C(=O)/C(=C(/O)c2ccccc2)C1c1ccccn1 (stereo unspecified),473,-8.2% (inactive),-97.3% (inactive),158,1.03,-1.2,0.352,1.04% (inactive),-0.486 (inactive),-6.1e-05 (inactive),0.00459 (inactive),inactive,10.1% (inactive)
COc1cc(S(=O)(=O)N2CCN(c3ccc(F)cc3)CC2)ccc1Cl,609,-2.2% (inactive),-32.9% (inactive),124,-0.486,-0.838,0.956,-7.67% (inactive),-0.449 (inactive),-4.1e-05 (inactive),0.00423 (inactive),inactive,-4.27% (inactive)
Cn1c(=O)[nH]c(=O)c2c1nc(Br)n2CCSc1nnnn1-c1ccccc1,639,0.9% (inactive),-40.4% (inactive),177,-0.541,-0.392,1.24,3.42% (inactive),-0.384 (inactive),-4e-05 (inactive),0.00586 (inactive),inactive,27.6% (inactive)
O=C(Nc1ccccc1)c1cc(N2CCOCC2)nc2ccccc12,667,-1.5% (inactive),-114% (inactive),149,1.08,1.33,-0.63,6.51% (inactive),-0.419 (inactive),-6.8e-05 (inactive),0.00579 (inactive),inactive,-0.488% (inactive)
Cn1ncc(N=Cc2ccccc2O)c1C(=O)N1CCOCC1,723,6.6% (inactive),-60.6% (inactive),172,-0.778,-0.56,0.451,7.93% (inactive),-0.486 (inactive),-9.6e-05 (inactive),0.00481 (inactive),inactive,32.2% (inactive)
CCSc1nnc(NC(NC(=O)c2ccco2)(C(F)(F)F)C(F)(F)F)s1,608,-7.3% (inactive),-13.8% (inactive),91.9,-1.05,-0.75,-0.312,-7.67% (inactive),-0.483 (inactive),-3.9e-05 (inactive),0.00455 (inactive),inactive,-9.53% (inactive)
CC12CN3CC(=O)N4CC5(C)CN(CC(C)(C4)C5=O)C(=O)CN(C1)CC(C)(C3)C2=O,523,-11.2% (inactive),-128% (inactive),144,0.984,-0.638,-0.379,1.42% (inactive),-0.485 (inactive),-0.000104 (inactive),0.00461 (inactive),inactive,6.7% (inactive)
c1nc(NC2CCCCC2)c2[nH]cnc2n1,743,-1.9% (inactive),-76.5% (inactive),168,-1.06,0.0486,-0.156,9.91% (inactive),-0.483 (inactive),-6.4e-05 (inactive),0.00575 (inactive),inactive,3.23% (inactive)
COC(=O)NCC12CC3CC(C1)CC(CNC(=O)OC)(C3)C2,541,2.3% (inactive),-75% (inactive),122,0.785,1.4,-1.34,5.42% (inactive),-0.467 (inactive),-0.0001 (inactive),0.00455 (inactive),inactive,-5.97% (inactive)
C=C(C)CSc1nc(N)c2c3c(sc2n1)CCC3,394,-3.4% (inactive),2.9% (inactive),149,-1.07,1.64,-0.412,5.42% (inactive),-0.451 (inactive),-0.000115 (inactive),0.00788 (inactive),inactive,-7.33% (inactive)
CCCCN(C(=O)CCC(=O)O)C1CC(=O)N(c2ccc(OCCC)cc2)C1=O (stereo unspecified),639,5.2% (inactive),-33% (inactive),116,-0.992,-0.45,-0.105,-9.53% (inactive),-0.464 (inactive),-2.3e-05 (inactive),0.00463 (inactive),inactive,-0.122% (inactive)
O=C(COc1ccc(-c2nnc(N3CCCCC3)c3ccccc23)cc1)N1CCCCC1,373,1.4% (inactive),-58.5% (inactive),89.7,0.333,-0.404,1.13,5.65% (inactive),-0.487 (inactive),2e-05 (inactive),0.00419 (inactive),inactive,34.6% (inactive)
Cc1ccc(NC(=O)Cn2nc(C)c3ccccc3c2=O)cc1,576,-1.6% (inactive),-60.9% (inactive),134,1,-0.268,1.91,9.07% (inactive),-0.496 (inactive),-0.000121 (inactive),0.00582 (inactive),inactive,-6.33% (inactive)
C=CCN=C(C)C1=C(O)CCC1=O,637,3.3% (inactive),-33.6% (inactive),116,-0.646,0.913,-0.284,-2.09% (inactive),-0.445 (inactive),-6.8e-05 (inactive),0.0054 (inactive),inactive,11.3% (inactive)
CCN(CC)CCNc1ncnc2c1[nH]c1ccc(OC)cc12,595,-7.6% (inactive),-67.9% (inactive),150,1.23,-0.0798,-1.12,3.42% (inactive),-0.236 (inactive),1.1e-06 (inactive),0.00672 (inactive),inactive,6% (inactive)
CCOC(=O)c1cnn2c1[nH]c(=O)c1ccccc12,560,-6.1% (inactive),-143% (inactive),165,0.0185,1.83,-0.274,17.8% (inactive),-0.378 (inactive),-4.5e-05 (inactive),0.0106 (active),inactive,24.1% (inactive)
Cn1c(Cn2cnc3ccccc32)nc2ccccc21,543,0.2% (inactive),22% (inactive),78.7,1.23,-0.835,-0.272,-3.95% (inactive),-0.431 (inactive),9.8e-06 (inactive),0.00479 (inactive),inactive,23% (inactive)
CCOC(=O)/C(C#N)=C1/SC(CCO)C(=O)N1c1ccccc1 (stereo unspecified),541,-19.2% (inactive),-6.8% (inactive),122,-0.811,0.0733,0.776,-2.59% (inactive),-0.373 (inactive),-2e-05 (inactive),0.00516 (inactive),inactive,-8.39% (inactive)
CC1=C(C#N)C(=O)OC(C)(C)C1,660,-3.9% (inactive),-22.9% (inactive),101,-2.1,0.204,-1.02,-1.98% (inactive),-0.489 (inactive),-7.4e-05 (inactive),0.00496 (inactive),inactive,-18.3% (inactive)
CCOc1ccc2nc(NC(NC(C)=O)(C(=O)OC)C(F)(F)F)sc2c1 (stereo unspecified),550,1.9% (inactive),-54.7% (inactive),119,-0.584,0.796,1.15,-4.59% (inactive),-0.459 (inactive),-0.000128 (inactive),0.00553 (inactive),inactive,7.67% (inactive)
CCOC(=O)NC1(C(F)(F)F)C(=O)NC(C)=C1C#N (stereo unspecified),377,3.7% (inactive),5.5% (inactive),129,-0.0977,-0.0162,0.321,3.42% (inactive),-0.427 (inactive),-0.000119 (inactive),0.00503 (inactive),inactive,23.5% (inactive)
O=C1C(=O)N(CCCn2ccnc2)C(c2ccccn2)/C1=C(/O)c1ccccc1 (stereo unspecified),436,-12.2% (inactive),-259% (inactive),147,-0.279,-1.33,0.494,9.37% (inactive),-0.469 (inactive),-5.2e-05 (inactive),0.00446 (inactive),inactive,0.678% (inactive)
CCOC(=O)C(C)Sc1nc(-c2cccs2)ccc1C#N (stereo unspecified),657,0.6% (inactive),29.6% (inactive),189,-1.44,0.836,0.563,-7.86% (inactive),-0.427 (inactive),-5.7e-05 (inactive),0.00531 (inactive),inactive,4.31% (inactive)
CCSc1nnc(NC(=O)NCC(F)(F)F)s1,580,-4.9% (inactive),31.5% (inactive),96.4,1.02,-0.999,-0.913,9.07% (inactive),-0.469 (inactive),-3.9e-05 (inactive),0.00649 (inactive),inactive,-11.4% (inactive)
COc1cccc(Cn2c(NCc3ccccn3)nc3c2c(=O)n(C)c(=O)n3C)c1,694,-20.9% (inactive),-199% (inactive),189,0.955,-1.34,-0.0315,17.8% (inactive),-0.5 (inactive),-7.9e-05 (inactive),0.00592 (inactive),inactive,4.17% (inactive)
O=C(c1ccc2c3c(cccc13)C(=O)N(O)C2=O)N1CCCCC1,583,-6.7% (inactive),65.6% (active),92.9,1.73,-0.867,-1.15,35.1% (inactive),-0.426 (inactive),-3.2e-05 (inactive),0.00526 (inactive),inactive,35.8% (inactive)
